This note sets out measurements from ChEMBL document CHEMBL3259598, “Lignan dicarboxylates and terpenoids from the flower buds of Cananga odorata and their inhibitory effects on melanogenesis” (J Nat Prod, 2014).

Each structure is given as a SMILES string. Where only a bound is given, the exact number is not on record here.

Series [1] is described as follows: Inhibition of melanogenesis in mouse B16-4A5 cells at 1 uM after 72 hrs by spectrophotometry relative to control. As to conditions: B16-4A5, 72 h. In kind it is functional. In a few lines:
(§1)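 Murine B16 melanoma 4A5 cells seeded at 2.0 × 10^4 cells/well in 24-well plates and cultured 24 h, then given test compound (DMSO, final 0.1%) plus 1 mM theophylline for 72 h. Cells trypsinized, washed and lysed in 1 M NaOH at 80 °C for 30 min; lysate absorbance read at 405 nm. Inhibition is corrected for cell viability, mean ± SEM (n = 4); IC50 determined graphically.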

The nature of series [2]: Inhibition of melanogenesis in mouse B16-4A5 cells at 3 uM after 72 hrs by spectrophotometry relative to control. The series is classed as functional. As to conditions: B16-4A5, 72 h. In a few lines:
as §1

The nature of series [3]: Inhibition of melanogenesis in mouse B16-4A5 cells at 10 uM after 72 hrs by spectrophotometry relative to control. Particulars: B16-4A5, 72 h. The series is classed as functional. An outline of the steps:
as §1

Series [4] can be described thus: Inhibition of melanogenesis in mouse B16-4A5 cells at 30 uM after 72 hrs by spectrophotometry relative to control. In kind it is functional. Particulars: B16-4A5, 72 h. An outline of the steps: as §1
The nature of series [5]: Inhibition of melanogenesis in mouse B16-4A5 cells at 100 uM after 72 hrs by spectrophotometry relative to control. The series is classed as functional. As to conditions: B16-4A5, 72 h. In a few lines:
as §1

Series [6] in a line: Inhibition of melanogenesis in mouse B16-4A5 cells after 72 hrs by spectrophotometry relative to control. The series is classed as functional, cell-based. An outline of the steps: as §1
Series [7] is described as follows: Cytotoxicity against mouse B16-4A5 cells assessed as viable cells at 30 uM after 72 hrs by WST-8 assay. The series is classed as cell-based. As to conditions: read-out: Activity. An outline of the steps:
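B16 melanoma 4A5 cells (DMEM, 4.5 g/L glucose, 10% FBS, 37 °C, 5% CO2) seeded at 5.0 × 10^4 cells/well in 96-well plates, grown 24 h, then exposed to test compound (DMSO, final 0.1%) for 70 h. After a PBS wash, cells were given DMEM plus WST-8 for 2 h more. Formazan read at 450 nm (reference 655 nm).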

Turning to `O=C[C@]1(/C=C\O[C@@H]2O[C@H](CO)[C@@H](O)[C@H](O)[C@H]2O)CC[C@H](COC(=O)C(=C/c2ccc(O)cc2)/C(=C\c2ccc(O)c(O)c2)C(=O)OC[C@H]2CC[C@](C=O)(/C=C\O[C@@H]3O[C@H](CO)[C@@H](O)[C@H](O)[C@H]3O)[C@@H](O)C2)C[C@@H]1O`, the inhibition at 1 µM in series [1] turned out to be 28.6%. For the same compound, the inhibition at 3 µM in series [2] was determined as 30.2%. Besides, the inhibition at 10 µM in series [3] was found to be 31.8%. Also, in series [4], the inhibition at 30 µM was 34.8%. Moreover, the inhibition at 100 µM in series [5] stood at 16.7%. For the same compound, the half-inhibitory concentration (IC50) in series [6] is above 100 µM. Moreover, the viability at 72 h, 30 µM in series [7] was above 95.2%.

Regarding `O=C[C@]1(/C=C\O[C@@H]2O[C@H](CO)[C@@H](O)[C@H](O)[C@H]2O)CC[C@H](COC(=O)C2=Cc3cc(O)c(O)cc3[C@@H](c3ccc(O)cc3)[C@@H]2C(=O)OC[C@H]2CC[C@](C=O)(/C=C\O[C@@H]3O[C@H](CO)[C@@H](O)[C@H](O)[C@H]3O)[C@@H](O)C2)C[C@@H]1O`, the inhibition at 1 µM in series [1] amounted to 9.2%. In addition, in series [2], the inhibition at 3 µM is 8.7%. In series [3], the inhibition at 10 µM was 3.6%. For the same compound, the inhibition at 30 µM in series [4] came out at 2.9%. Further, the inhibition at 100 µM in series [5] is 8.7%. The half-inhibitory concentration (IC50) in series [6] is above 100 µM. In addition, in series [7], the viability at 72 h, 30 µM was above 80.3%.

`O=C[C@]1(/C=C\O[C@@H]2O[C@H](CO)[C@@H](O)[C@H](O)[C@H]2O)CC[C@H](COC(=O)C2=Cc3ccc(O)c(O)c3[C@@H](c3ccc(O)cc3)[C@@H]2C(=O)OC[C@H]2CC[C@](C=O)(/C=C\O[C@@H]3O[C@H](CO)[C@@H](O)[C@H](O)[C@H]3O)[C@@H](O)C2)C[C@@H]1O`: in series [1], the inhibition at 1 µM worked out at 12.8%. Besides, in series [2], the inhibition at 3 µM was determined as 14.9%. Also, in series [3], the inhibition at 10 µM worked out at 9.4%. For the same compound, in series [4], the inhibition at 30 µM was determined as 8.4%. The inhibition at 100 µM in series [5] was -27.9%. In series [6], the IC50 is above 100 µM. The viability at 72 h, 30 µM in series [7] is above 80.3%.

Consider `O=C[C@]1(/C=C\O[C@@H]2O[C@H](CO)[C@@H](O)[C@H](O)[C@H]2O)CC[C@H](COC(=O)/C=C/c2ccc(O)c(O)c2)C[C@@H]1O`, for which the inhibition at 1 µM in series [1] is -3.8%. Also, in series [2], the inhibition at 3 µM was -8.5%. Moreover, the inhibition at 10 µM in series [3] came out at 9.3%. The inhibition at 30 µM in series [4] is 11.4%. Further, the inhibition at 100 µM in series [5] turned out to be 12.2%. In series [6], the IC50 was above 100 µM. Also, the viability at 72 h, 30 µM in series [7] was above 95.2%.

Turning to `CO[C@@H]1C[C@]2(CC[C@H](COC(=O)/C=C/c3ccc(O)c(O)c3)C[C@@H]2O)[C@@H](OC)O1`, the inhibition at 1 µM in series [1] stood at 34.7%. Moreover, the inhibition at 3 µM in series [2] was 42.8%. Besides, the inhibition at 10 µM in series [3] is 65.2%. The inhibition at 30 µM in series [4] is 62.8%. Moreover, in series [5], the inhibition at 100 µM was determined as 66.8%. The half-inhibitory concentration (IC50) in series [6] was 3.6 µM. Moreover, the viability at 72 h, 30 µM in series [7] was above 95.2%.

As for `CO[C@H]1C[C@]2(CC[C@H](COC(=O)/C=C/c3ccc(O)c(O)c3)C[C@@H]2O)[C@H](OC)O1`, the inhibition at 1 µM in series [1] was 13.5%. Also, in series [2], the inhibition at 3 µM was 16.9%. Further, the inhibition at 10 µM in series [3] came out at 36.4%. Moreover, the inhibition at 30 µM in series [4] was 60%. Also, the inhibition at 100 µM in series [5] was 81.2%. In series [6], this compound registered an IC50 of 19.3 µM. For the same compound, the viability at 72 h, 30 µM in series [7] is above 80.3%.

Consider `CC(C)[C@@H]1CC[C@@](C)(O)[C@H]2CCC(C=O)=C[C@@H]12`, for which, in series [1], the inhibition at 1 µM was 19.2%. In series [2], the inhibition at 3 µM was found to be 29.9%. Also, the inhibition at 10 µM in series [3] was 35.8%. In series [4], the inhibition at 30 µM came to 50.8%. In series [5], the inhibition at 100 µM is 66.3%. Besides, in series [6], half-maximal inhibition (IC50) required 26.2 µM. Besides, the viability at 72 h, 30 µM in series [7] is above 80.3%.

Consider `CC(C)[C@H]1CC[C@]2(C)[C@@H](O)CCC(C=O)=C[C@@H]12`, for which the inhibition at 1 µM in series [1] is -4.4%. For the same compound, in series [2], the inhibition at 3 µM was found to be 9.2%. Moreover, the inhibition at 10 µM in series [3] came to 14.7%. Also, in series [4], the inhibition at 30 µM was determined as 37.7%. In addition, in series [5], the inhibition at 100 µM came out at 58.8%. Besides, half-maximal inhibition in series [6] (IC50) required 57.5 µM. The viability at 72 h, 30 µM in series [7] was above 80.3%.

Consider `CC(C)[C@H]1CC[C@]2(C)C(=O)CCC(C=O)=C[C@@H]12`, for which, in series [1], the inhibition at 1 µM turned out to be 45.5%. The inhibition at 3 µM in series [2] stood at 50.3%. The inhibition at 10 µM in series [3] was found to be 57.6%. In addition, the inhibition at 30 µM in series [4] was 68.5%. Also, the inhibition at 100 µM in series [5] was 80.6%. In series [6], this compound returned an IC50 of 2.5 µM. In addition, the viability at 72 h, 30 µM in series [7] was above 95.2%.

As for `C=C1/C=C/[C@H](C(C)C)CCC(=C)[C@H](O)CC1`, in series [1], the inhibition at 1 µM turned out to be 28.9%. Moreover, in series [2], the inhibition at 3 µM was 30.5%. The inhibition at 10 µM in series [3] amounted to 40.6%. Moreover, the inhibition at 30 µM in series [4] is 61.2%. In addition, in series [5], the inhibition at 100 µM stood at 62.2%. Moreover, half-maximal inhibition in series [6] (IC50) required 17.3 µM. Moreover, the viability at 72 h, 30 µM in series [7] was above 95.2%.

For the compound `O=C[C@]1(CCO[C@@H]2O[C@H](CO)[C@@H](O)[C@H](O)[C@H]2O)CC[C@H](COC(=O)C(=C/c2ccc(O)cc2)/C(=C\c2ccc(O)c(O)c2)C(=O)OC[C@H]2CC[C@](C=O)(CCO[C@@H]3O[C@H](CO)[C@@H](O)[C@H](O)[C@H]3O)[C@@H](O)C2)C[C@@H]1O`, the inhibition at 1 µM in series [1] is 8.1%. Besides, in series [2], the inhibition at 3 µM amounted to 18%. In addition, in series [3], the inhibition at 10 µM worked out at 18.4%. Moreover, in series [4], the inhibition at 30 µM was 24.2%. In series [5], the inhibition at 100 µM was determined as 29.8%. Besides, the viability at 72 h, 30 µM in series [7] is above 95.2%.

Regarding `O=C(OC[C@H]1CC[C@](CO)(CCO[C@@H]2O[C@H](CO)[C@@H](O)[C@H](O)[C@H]2O)[C@@H](O)C1)C(=C/c1ccc(O)cc1)/C(=C\c1ccc(O)c(O)c1)C(=O)OC[C@H]1CC[C@](CO)(CCO[C@@H]2O[C@H](CO)[C@@H](O)[C@H](O)[C@H]2O)[C@@H](O)C1`, in series [1], the inhibition at 1 µM worked out at 22.3%. In addition, in series [2], the inhibition at 3 µM came out at 27.2%. The inhibition at 10 µM in series [3] worked out at 27.3%. Further, in series [4], the inhibition at 30 µM was determined as 32.3%. In addition, the inhibition at 100 µM in series [5] was 25.3%. Besides, in series [6], the concentration for half-maximal inhibition (IC50) was above 100 µM. In addition, in series [7], the viability at 72 h, 30 µM is above 80.3%.

Consider `COC(=O)C(=C/c1ccc(OC)cc1)/C(=C\c1ccc(OC)c(OC)c1)C(=O)OC`, for which the inhibition at 1 µM in series [1] is 49%. For the same compound, the inhibition at 3 µM in series [2] was 48.4%. Also, the inhibition at 10 µM in series [3] is 43.6%. The inhibition at 30 µM in series [4] amounted to 35.9%. Moreover, in series [5], the inhibition at 100 µM was 11.5%. For the same compound, the viability at 72 h, 30 µM in series [7] is above 74.5%.

Consider `OC[C@H]1CC[C@](CO)(CCO[C@@H]2O[C@H](CO)[C@@H](O)[C@H](O)[C@H]2O)[C@@H](O)C1`, for which the inhibition at 1 µM in series [1] was determined as 16.1%. Further, the inhibition at 3 µM in series [2] was 17.9%. Besides, the inhibition at 10 µM in series [3] is 15.3%. The inhibition at 30 µM in series [4] was -2.5%. Further, in series [5], the inhibition at 100 µM was -9.4%. Besides, the viability at 72 h, 30 µM in series [7] is above 80.3%.

`C=C1CC[C@@H](O)[C@]2(C)CC[C@@H](C(C)C)[C@H](O)[C@@H]12`: the inhibition at 1 µM in series [1] came to 42.3%. Also, the inhibition at 3 µM in series [2] came to 39.7%. In series [3], the inhibition at 10 µM came to 53.8%. In addition, the inhibition at 30 µM in series [4] worked out at 54.7%. In addition, the inhibition at 100 µM in series [5] stood at 59.2%. This compound also yielded a concentration for half-maximal inhibition (IC50) in series [6] of 8.4 µM. In addition, the viability at 72 h, 30 µM in series [7] was above 74.5%.

`CC(C)[C@@H]1CC[C@@](C)(O)[C@@H]2CCC(C=O)=C[C@H]21`: in series [1], the inhibition at 1 µM came to 25%. In series [2], the inhibition at 3 µM is 45.5%. In addition, the inhibition at 10 µM in series [3] worked out at 64%. For the same compound, the inhibition at 30 µM in series [4] came to 65.9%. Further, the inhibition at 100 µM in series [5] is 48.8%. This compound showed an IC50 in series [6] of 5.1 µM. Also, in series [7], the viability at 72 h, 30 µM was above 80.3%.
